From ChEMBL document CHEMBL4049424, “Hydroxypyridinone and 5-Aminolaevulinic Acid Conjugates for Photodynamic Therapy” (J Med Chem, 2017)
Blank lines part the entries; values can stand above or below the compound they belong to.

Tests used:
KB [1] = assay: Phototoxicity in human KB cells assessed as reduction in cell viability preincubated for 4 hrs followed by irradiation with blue light at 2.5 J/cm2 and subsequent incubation for 18 hrs measured after 24 hrs post treatment by MTT assay; assay type: functional; details: for CC50: light or radiation study, read-out: LD50 (the source's name)
Outline: (§1)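 Cells seeded ~5 × 10^4 per well, grown 48 h, washed with PBS, then 4 h with compound (five concentrations within 1–100 μM, triplicate, three untreated control wells per plate). Irradiated with blue light, peak ~420 nm, 2.5 J/cm². Medium replaced, cells kept a further 18 h. MTT read at A570 24 h after treatment; survival expressed as percentage of control. LD50 taken from two sets of experiments.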

MCF7R = assay: Phototoxicity in human doxorubicin resistant MCF7/R cells assessed as reduction in cell viability preincubated for 4 hrs followed by irradiation with blue light at 2.5 J/cm2 and subsequent incubation for 18 hrs measured after 24 hrs post treatment by MTT assay; assay type: functional; details: for CC50: light or radiation study, read-out: LD50 (the source's name); outline: as §1
[2] = Drug metabolism in human KB cells assessed as protoporphyrin 9 formation at 500 uM preincubated for 1 hr at 4 degC followed by compound washout and subsequent incubation for 4 hrs at 37 degC by fluorescence spectrometer; assay type: ADME, cell-based
Outline: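 KB cells exposed 1 h to 500 μM prodrug in clear medium at either 4 °C or 37 °C, plates foil-wrapped. Compound then removed, PBS rinse, fresh medium, both plates 4 h at 37 °C. PpIX read in wells at 405/635 nm after subtracting untreated wells.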

MCF7 = assay: Phototoxicity in human MCF7 cells assessed as reduction in cell viability preincubated for 4 hrs followed by irradiation with blue light at 2.5 J/cm2 and subsequent incubation for 18 hrs measured after 24 hrs post treatment by MTT assay; assay type: functional; details: for CC50: MCF7, light or radiation study, read-out: LD50 (the source's name); outline: as §1
CNE-2 [3] = assay: Phototoxicity in human CNE2 cells assessed as reduction in cell viability preincubated for 4 hrs followed by irradiation with 6 J/cm2 light dose measured after 24 hrs by MTT assay; assay type: functional
KB [4] = assay: Dark toxicity against human KB cells assessed as cell survival at 100 uM after 24 hrs by MTT assay; assay type: cell-based
[5] = Drug metabolism in human doxorubicin resistant MCF7/R cells assessed as formation of protoporphyrin 9 at 100 uM after 6 hrs by fluorescence spectrometer; assay type: ADME, cell-based; details: mcf7r
Outline: (§2)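 MCF-7R monolayers exposed 6 h at 37 °C to ALA, conjugates or ALA hexyl/octyl esters at 1–100 μM in serum-free medium. PpIX emission at 635 nm (405 nm excitation; spectra 600–750 nm) read in wells. Untreated controls subtracted; mean of triplicates in arbitrary units.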

KB [6] = assay: Dark toxicity against human KB cells at 200 uM preincubated for 4 hrs followed by compound washout measured after 24 hrs by MTT assay; assay type: cell-based
Outline: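 Dark toxicity in KB cells: 200 μM compound for 4 h with no light, removed, cells kept 24 h. Viability by MTT (2 h, A570 after DMSO solubilisation), given as % of untreated controls. Triplicate.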

[7] = Drug metabolism in mouse PAM212 cells assessed as formation of protoporphyrin 9 at 0.01 mM after 6 hrs by fluorescence spectrometer relative to ALA; assay type: ADME, cell-based; details: pam212, 6 h, 10 µM
[8] = Drug metabolism in human KB cells assessed as formation of protoporphyrin 9 at 100 uM after 6 to 24 hrs by fluorescence spectrometer; assay type: ADME, cell-based
Outline: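 Time course in KB cells at 37 °C after 100 μM conjugate, ALA, or 1:1 ALA + HPO mixture in serum-free medium. Well PpIX fluorescence read at 405 nm excitation / 635 nm emission, control autofluorescence subtracted, triplicate means.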

[9] = Drug metabolism in human doxorubicin resistant MCF7/R cells assessed as formation of protoporphyrin 9 preincubated for 2 hrs followed by compound washout measured after 24 hrs by HPLC-based fluorescence analysis; assay type: ADME, cell-based; details: mcf7r
Outline: (§3)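 Cells given ALA or conjugate for 2 h at 37 °C, then fresh medium without compound. At 24 h, lysed in CelLytic (15 min, room temperature), scraped and spun 1800g for 10 min. Supernatant PpIX read by fluorescence at 405/635 nm and normalised per mg protein (BCA). Untreated blanks subtracted.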

[10] = Drug metabolism in human KB cells assessed as formation of protoporphyrin 9 after 2 to 24 hrs by fluorescence spectrometer; assay type: ADME, cell-based
Outline: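 KB monolayers (48 h after seeding ~5×10^4/well) washed, then given prodrug or ALA at 50 μM in serum-free medium at 37 °C. PpIX fluorescence read in wells at 2, 4, 6 and 24 h, excitation 405 nm, emission 635 nm. Untreated wells subtracted for autofluorescence; mean intensity in arbitrary units, triplicate.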

[11] = Drug metabolism in human KB cells assessed as formation of protoporphyrin 9 preincubated for 2 hrs followed by compound washout measured after 24 hrs by HPLC-based fluorescence analysis; assay type: ADME, cell-based; outline: as §3
[12] = Drug metabolism in human doxorubicin resistant MCF7/R cells assessed as formation of protoporphyrin 9 at 100 uM after 6 hrs by fluorescence spectrometer relative to ALA; assay type: ADME, cell-based; details: mcf7r; outline: as §2
KB [13] = assay: Dark toxicity against human KB cells preincubated for 4 hrs followed by compound washout measured after 24 hrs by MTT assay; assay type: cell-based
Outline: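 KB cells seeded ~5×10^4/well, grown 48 h, PBS-washed, then exposed to compound for 4 h without irradiation. Medium replaced and cells kept a further ~24 h. Survival by MTT (1 mg/mL in EMEM, 2 h), formazan dissolved in DMSO, A570, expressed as % of untreated control wells. Triplicate wells.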

CNE-2 [14] = assay: Potency index, ratio of ALA LD80 to test compound LD80 for phototoxicity against human CNE2 cells; assay type: functional
[15] = Dark toxicity against human KB cells assessed as cell survival at 100 uM after 4 hrs by MTT assay; assay type: cell-based; details: read-out: Survival
Outline: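 Cells seeded ~5 × 10^4 per well, grown 48 h, washed with PBS, then exposed to compound in medium for 4 h without irradiation. Incubation then continued for 24 h after prodrug removal. Viability by MTT (1 mg/mL, 2 h), formazan dissolved in DMSO, A570, expressed as percentage of untreated control wells on the same plate. Triplicate.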

CNE-2 [16] = assay: Phototoxicity in human CNE2 cells assessed as reduction in cell viability preincubated for 4 hrs followed by irradiation with 4 J/cm2 light dose measured after 24 hrs by MTT assay; assay type: functional

SMILES: NCC(=O)CCC(=O)O [AMINOLEVULINIC ACID]
- Activity (KB [1]): Dose-dependent effect
- CC50 (KB [1]): 124 µM
- Activity (MCF7R): Dose-dependent effect
- CC50 (MCF7R): 122 µM
- Drug metabolism [2]: Metabolite_Notdetected
- Activity (MCF7): Dose-dependent effect
- CC50 (MCF7): 131 µM
- LD80 (CNE-2 [3]): 0.75 mM
- Activity (KB [4]): Non-Toxic
- Drug metabolism [5]: Metabolite_Detected
- Activity (KB [6]): Non-Toxic

- fold change (FC) [7]: 5
SMILES: COC(=O)CCC(=O)CNC(=O)[C@H](Cc1ccccc1)NC(C)=O

SMILES: CCc1c(O)c(=O)ccn1CCOCCOCCOC(=O)CCC(=O)CN.Cl
- Activity (KB [1]): Dose-dependent effect
- CC50 (KB [1]): 19.6 µM
- Drug metabolism [8]: Metabolite_Detected
- Activity (MCF7R): Dose-dependent effect
- CC50 (MCF7R): 11.3 µM
- Drug metabolism [2]: Metabolite_Detected
- Activity (MCF7): Dose-dependent effect
- CC50 (MCF7): 15.8 µM
- Activity (KB [4]): Non-Toxic
- Drug metabolism [9]: Metabolite_Detected
- Activity (KB [6]): Non-Toxic
- Drug metabolism [10]: Metabolite_Detected
- Drug metabolism [11]: Metabolite_Detected
- fold change (FC) [12]: 20

SMILES: CCCCCCOC(=O)CCC(=O)CN [HEXAMINOLEVULINATE]
- Activity (KB [1]): Dose-dependent effect
- CC50 (KB [1]): 2.6 µM
- Activity (MCF7R): Dose-dependent effect
- CC50 (MCF7R): 8.4 µM
- Activity (MCF7): Dose-dependent effect
- CC50 (MCF7): 9.3 µM
- Activity (KB [13]): Toxic
- Ratio (CNE-2 [14]): 40
- viability at 4 h, 100 µM [15]: 9%
- LD80 (CNE-2 [16]): 0.03 mM
- Drug metabolism [10]: Metabolite_Detected
